In ChEMBL document CHEMBL1132701, “Orally active isoxazoline glycoprotein IIb/IIIa antagonists with extended duration of action” (J Med Chem, 1999) one finds inhibition in vivo, IC50 and Kd data, which are given here for one compound.

Test [1] deals with Canis familiaris. In words: Inhibition ex vivo platelet aggregation by the compound in dogs after 5 hr of administration of iv bolus dose of 0.025 mg/kg. Type of test: functional. The conditions noted are these: Canis lupus familiaris. The essentials:
(§1)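 Dogs received an iv bolus, mostly 0.025 mg/kg, with some tested at 0.05 mg/kg. Blood was sampled at 1, 5 and 24 h postdose. Ex vivo platelet aggregation was stimulated with ADP (100 μM) and reported as % inhibition; n = 2.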

Test [2] relates to Canis familiaris. In words: Inhibition of ex vivo platelet aggregation by the compound in dogs after 1 hr of administration of iv bolus dose of 0.025 mg/kg. The class given is functional. The conditions noted are these: Canis lupus familiaris. The essentials:
as §1

The species named for test [3] is Canis familiaris. The experiment in a line: The compounds were tested for their ability to inhibit ADP-stimulated platelet aggregation in dog platelet rich plasma. The class given is functional. The settings on record: Canis lupus familiaris.
Test [4] is filed under the species Homo sapiens. The experiment in a line: The compound was tested against free acid of DMP 754 to inhibit ADP-stimulated platelet aggregation in human platelet rich plasma. The class given is functional. The essentials: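 IC50 for inhibition of ADP-induced aggregation in human platelet-rich plasma, determined in three donors.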
Test [5] concerns the target Integrin alpha-IIb/beta-3 (Canis familiaris). In words: Dissociation constant for activated Fibrinogen Receptor.
The target is the same in test [6]. The experiment in a line: Dissociation constant for unactivated Fibrinogen Receptor.
The test system of test [7] is Canis familiaris. The experiment in a line: Inhibition ex vivo platelet aggregation by the compound in dogs after 1 hr of administration of oral dose of 0.3 mg/kg. The conditions noted are these: Canis lupus familiaris.
Test [8] has as its system Canis familiaris. The experiment in a line: Inhibition ex vivo platelet aggregation by the compound in dogs after 6 hr of administration of oral dose of 0.3 mg/kg. The conditions noted are these: Canis lupus familiaris.
The test system of test [9] is Canis familiaris. In words: Inhibition ex vivo platelet aggregation by the compound in dogs after 24 hr of administration of oral dose of 0.3 mg/kg. The settings on record: Canis lupus familiaris.

As a reminder, the inhibition in vivo is the share of the control response that was lost under treatment. As usually defined, the IC50 is the concentration needed to halve the response being measured. Low readings indicate higher potency, high ones lower potency. As a reminder, the Kd is the constant that tells how readily two partners part at equilibrium. Read a high Kd as a looser complex. `CCCCOC(=O)N[C@@H](CNC(=O)C[C@H]1CC(c2ccc(C(=N)N)cc2)=NO1)C(=O)OC` [ROXIFIBAN]: the inhibition in vivo at 0.025 mg/kg was 38% in [1] and 100% in [2]. Also, the IC50 in [3] is 27 nM; in test [4] it was 50 nM. In addition, the Kd in test [5] came out at 2.83 nM; in test [6], 2.36 nM. Also, the inhibition in vivo at 0.3 mg/kg in test [7] turned out to be 54%; in [8] it was 76%; in [9] it was 11%.
